HIV Env fusion: blocks HIV Env-driven cell-cell fusion | HeLa-JRFL Env/CEM21 cell fusion, luciferase | inhibition, % at 12.3 µM | 360,000 compounds, 1.1% hits | AID 651610;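 active means mean replicate inhibition score of at least 50 and every replicate individually at or above 50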;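 further: 0% = plate neutral controls and 100% = maraviroc near 300 nM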
ERp5 inh: blocks human ERp5 reductase activity on insulin | ERp5 insulin aggregation, absorbance 650 nm, 90 min | Q15084 | AID 651711 | inhibition, % at 9.99 µM | 350,000 compounds, 0.05% hits;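 active means mean replicate inhibition above about 25%, with every replicate also reaching it, limit read from the data, passing the limit was not always enough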
Target sequence (Q15084 whole entry, looked up): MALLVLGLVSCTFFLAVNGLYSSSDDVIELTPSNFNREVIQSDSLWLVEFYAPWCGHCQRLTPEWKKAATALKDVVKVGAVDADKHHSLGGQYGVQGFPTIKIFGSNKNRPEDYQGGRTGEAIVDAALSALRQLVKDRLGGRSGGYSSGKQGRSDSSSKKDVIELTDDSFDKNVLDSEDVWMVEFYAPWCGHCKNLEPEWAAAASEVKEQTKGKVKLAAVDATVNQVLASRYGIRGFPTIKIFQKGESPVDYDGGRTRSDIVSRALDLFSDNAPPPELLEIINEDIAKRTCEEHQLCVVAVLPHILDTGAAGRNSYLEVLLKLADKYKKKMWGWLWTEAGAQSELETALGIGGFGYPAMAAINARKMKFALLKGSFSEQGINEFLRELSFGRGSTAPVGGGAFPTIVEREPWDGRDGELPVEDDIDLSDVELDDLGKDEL
PvdQ acylase: blocks Pseudomonas aeruginosa PvdQ acylase activity | purified PvdQ acylase, fluorescence plate reader | 340,000 compounds, 0.063% hits | AID 488965 | inhibition, % at 10 µM; in the data active means inhibition above about 30%, passing the limit was not always enough;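 further: 0% = vehicle neutral wells and 100% = reference inhibitor wells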
Ecoli rRNA inh: inhibits bacterial ribosomal RNA function over humanized ribosomes; E. coli WT GFP vs humanized-ribosome RFP mutants, fluorescence, 24 h; stronger effect = lower value; DMSO median 0, no signal -100; GFP signal change (wild-type ribosome), % (no concentration beside the values); 350,000 compounds, 1.6% hits; AID 720706;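 active means significant combined selectivity score with lowered wild-type GFP, culture density cut under 30%, mutant RFP and density less affected; inactive means any of these conditions unmet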
PDI inh: blocks human protein disulfide isomerase activity; PDI insulin aggregation turbidity, A650, 90 min; inhibition, % at 10 µM; 350,000 compounds, 0.052% hits;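 active means mean inhibition across replicates of 30% or more, whatever share of single replicates reach that level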
FN deposit inh: fibronectin deposition inhibition; AH1F fibroblasts, Alexa488-fibronectin deposition fluorescence, overnight; inhibition, % at 12.6 µM; 350,000 compounds, 0.086% hits; AID 743247;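 active means mean inhibition across replicates of 30% or more, regardless of how many single replicates reach that level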;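 further: positive control wells lacked labelled fibronectin entirely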
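Material: AH1F fibroblast monolayer depositing Alexa488-labelled fibronectin into matrix | Input: 10000 AH1F cells/well | Medium: DMEM plus 2% serum, read in PBS | Reagent: Alexa488-fibronectin, 24 nM final in well | Compound dosing: One dose per compound, pinned | Schedule: 1 h adhesion, overnight exposure | Measured by: Fluorescence at 485 nm excitation, 525 nm emission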
The depositor's hits bear a star; · = no result given; ! = not active in a repeat; [ ] = remark or other dose. A selection: hits, their analogues and other compounds. The true share with any hit is near 2.2%.

SMILES | HIV Env fusion | ERp5 inh | PvdQ acylase | Ecoli rRNA inh | PDI inh | FN deposit inh
CN1CCN(c2ccc(C(N)=O)cc2[N+](=O)[O-])CC1 | · | · | 3 | · | -7 | 11
CCC(=O)N1N=C(c2c(O)n(CCc3ccccc3)c(=O)[nH]c2=O)CC1c1ccc(OC)c(OC)c1 (stereo unspecified) | 1 | 0 | · | -28* | 8 | 6
C=CC1CN2CCC1C[C@@H]2CO (stereo partly specified) | 1[16.7 µM] | -1 | · | · | · | ·
COC(=O)C[C@]1(C(=O)OC)CN(C#N)N(c2ccc(Cl)cc2)C12c1ccccc1-c1ccccc12 | -30 | -4 | 1 | 18 | 14 | 41*
Cc1cccc(C)c1NC(=O)c1cccn(Cc2ccc3c(c2)OC(F)(F)O3)c1=O | 67* | · | -14 | · | -1 | ·
COC(=O)C1=C(C(=O)OC)C2OC1c1cc3ccccc3cc12 | 23 | -3 | -13 | -19* | 11 | ·
COCCOC(=O)C1=C(C)OC(N)=C(C(=O)OC)C12C(=O)Nc1ccccc12 (stereo unspecified) | -76 | · | -6 | · | -3 | ·
COc1ccc(OC(=O)N(C)C[C@H]2OCc3ccccc3-c3c(n(C)c4ccccc34)C(=O)N([C@H](C)CO)C[C@H]2C)cc1 | · | 5 | · | -3 | · | -2
COc1cc2c(cc1OC)-c1c(OC)c(OC)cc3c1[C@H](C2)[N+](C)(C)CC3 | -148 | -3 | 1 | -25* | -3 | 7
O=C1CNC[C@@H]2[C@H](c3ccc(Br)cc3)[C@H](CO)N12 | · | 8 | · | -4 | · | -2
O=C(O)[C@@H]1[C@@H](CO)[C@@H]2Cn3c(ccc(-c4ccncc4)c3=O)[C@H]1N2C(=O)C1CCCCC1 | · | -1 | · | 5 | · | -11
COC(=O)[C@H]1[C@H](CO)[C@H]2Cn3c(ccc(-c4cccc(OC)c4)c3=O)[C@@H]1N2CC1CC1 | · | 0 | · | 1 | · | ·
CN1[C@@H]2CN(CC(F)(F)F)C[C@H]1C2c1ccc(Br)cc1 (stereo partly specified) | · | · | · | -4 | · | 4
COC(=O)[C@@H]1[C@@H](CO)[C@@H]2Cn3c(ccc(-c4ccccc4F)c3=O)[C@H]1N2C(C)=O | · | 5 | · | 6 | · | ·
O=C(O)C(O)(c1ccccc1)C1CCCC1 (stereo unspecified) | -18 | · | -15 | · | -5 | 33*
Cc1ccc(NP(=O)(Oc2ccccc2F)Oc2ccccc2F)cc1 | · | · | -19 | · | -3 | ·
O=C1NC2C(=CC(O)C(O)C2O)c2cc3c(c(O)c21)OCO3 (stereo unspecified) | 64* | -2 | -6 | 4 | -2 | 21
CC(=O)N1C[C@@H]2N[C@H](C1)C2c1ccc(Br)cc1 (stereo partly specified) | · | · | · | 1 | · | -7
COC(=O)C1=C(N)Oc2cc(C)oc(=O)c2C12C(=O)Nc1ccccc12 (stereo unspecified) | 0 | 0 | -7 | -23* | -1 | 10
COc1cc(CNCCc2c[nH]c3ccccc23)cc(OC)c1 | 61* | 5 | 9 | 1 | -2 | -1
O=C1NC2C(O)C(O)C(O)C(O)C2c2cc3c(c(O)c21)OCO3 (stereo unspecified) | 119* | -13 | -10 | 6 | -4 | 5
Oc1ccc2c3c1OC1c4[nH]c5ccccc5c4C[C@@]4(O)C(C2)N(CC2CC2)CC[C@]314 (stereo partly specified) | · | 2 | -12 | 8 | 3 | ·
CC(C)NC(=O)N1C[C@@H]2C(c3ccccc3)[C@H](C1)N2C (stereo partly specified) | · | · | · | -2 | · | ·
O=C1NC2C(=CC(O)C(O)C2O)c2cc3c(cc21)OCO3 (stereo unspecified) | 100* | -1 | -17 | 4 | -3 | 16
CCOC(=O)c1c(C)n(C(C)C)c2ccc(OC)cc12 | 0 | -70 | -4 | -28* | 5 | 2
COC(=O)[C@@H]1[C@@H](C(=O)OC)C2(c3ccccc3-c3ccccc32)N(c2ccc(Cl)cc2)N1C#N | · | 6 | 8 | 2 | -1 | ·
COc1ccc(CC(C)Nc2cccc(F)c2)cc1 (stereo unspecified) | -5 | -1 | 36* | -14 | -35 | -3
c1ccc(CNCCc2c[nH]c3ccccc23)cc1 | 15 | 2 | 6 | 11 | -4 | -5
